Assays:
[1] = biological target: CNGA3 ΔN (2-156), 613X channels (Homo sapiens, UniProt Q16281); experiment: Inside-out patch clamp, CNGA3 ΔN; type: biochemical
[2] = biological target: CNGA3 N7R-A (R72A, R75A, R81A, R82A, R86A, R101A, R103A) channels (Homo sapiens, UniProt Q16281, R101A/R103A/R72A/R75A/R81A/R82A/R86A); experiment: Inside-out patch clamp, CNGA3 N7R-A; type: biochemical
[3] = biological target: T1, A3-N7R-A,RR-QQ+B3 channels (Homo sapiens, UniProt Q16281+Q9NQW8, R101A/R103A/R643Q/R646Q/R72A/R75A/R81A/R82A/R86A); experiment: Inside-out patch clamp, A3-N7R-A,RR-QQ+B3; type: biochemical
T1 sequence (Q16281 1-694 R72A/R75A/R81A/R82A/R86A/R101A/R103A/R643Q/R646Q): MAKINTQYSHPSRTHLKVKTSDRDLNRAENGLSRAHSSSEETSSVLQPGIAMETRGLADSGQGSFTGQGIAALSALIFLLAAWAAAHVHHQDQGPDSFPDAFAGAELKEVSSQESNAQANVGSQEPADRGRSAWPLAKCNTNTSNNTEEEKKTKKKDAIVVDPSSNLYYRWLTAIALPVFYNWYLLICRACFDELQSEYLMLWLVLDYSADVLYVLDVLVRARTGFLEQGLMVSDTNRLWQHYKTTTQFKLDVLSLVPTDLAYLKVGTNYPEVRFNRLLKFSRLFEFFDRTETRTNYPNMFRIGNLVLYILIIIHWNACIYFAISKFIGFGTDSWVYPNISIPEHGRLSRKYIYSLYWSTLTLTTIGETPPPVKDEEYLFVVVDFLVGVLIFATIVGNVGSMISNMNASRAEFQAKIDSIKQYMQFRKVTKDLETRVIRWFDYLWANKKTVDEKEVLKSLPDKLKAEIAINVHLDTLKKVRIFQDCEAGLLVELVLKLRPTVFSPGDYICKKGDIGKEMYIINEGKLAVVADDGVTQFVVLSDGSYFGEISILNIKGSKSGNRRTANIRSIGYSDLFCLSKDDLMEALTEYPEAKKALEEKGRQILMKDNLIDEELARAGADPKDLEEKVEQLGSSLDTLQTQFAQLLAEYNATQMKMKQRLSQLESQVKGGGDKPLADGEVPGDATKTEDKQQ
T1 sequence (Q9NQW8 1-809): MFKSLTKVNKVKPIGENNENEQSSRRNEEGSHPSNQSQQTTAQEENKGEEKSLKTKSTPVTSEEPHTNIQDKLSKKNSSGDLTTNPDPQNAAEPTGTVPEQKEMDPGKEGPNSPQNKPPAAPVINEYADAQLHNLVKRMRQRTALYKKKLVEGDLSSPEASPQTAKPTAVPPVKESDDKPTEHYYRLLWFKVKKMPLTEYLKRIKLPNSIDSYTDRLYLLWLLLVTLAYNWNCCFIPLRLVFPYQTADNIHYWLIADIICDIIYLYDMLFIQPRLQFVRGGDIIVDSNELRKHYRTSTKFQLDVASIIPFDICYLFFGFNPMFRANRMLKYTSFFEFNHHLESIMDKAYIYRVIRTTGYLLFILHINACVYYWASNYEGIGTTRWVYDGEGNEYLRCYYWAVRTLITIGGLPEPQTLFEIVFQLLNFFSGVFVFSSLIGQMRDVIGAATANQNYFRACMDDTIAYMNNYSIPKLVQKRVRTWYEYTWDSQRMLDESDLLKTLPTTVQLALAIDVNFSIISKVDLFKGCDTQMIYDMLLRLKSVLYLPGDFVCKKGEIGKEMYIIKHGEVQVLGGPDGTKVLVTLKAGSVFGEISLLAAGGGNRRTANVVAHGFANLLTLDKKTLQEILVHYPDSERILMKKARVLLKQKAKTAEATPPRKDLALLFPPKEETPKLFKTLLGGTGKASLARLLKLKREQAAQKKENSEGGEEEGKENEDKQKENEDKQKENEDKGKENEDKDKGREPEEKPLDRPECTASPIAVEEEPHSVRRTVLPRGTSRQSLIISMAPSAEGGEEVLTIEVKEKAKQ
Method in brief: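 Subunit cRNAs (~20 ng, B in excess over A) injected into stage IV Xenopus oocytes; inside-out patches 2–7 d later, 20–22°C, symmetric 130 mM NaCl, 0.2 mM EDTA, 3 mM Hepes pH 7.2. Heteromer formation checked by 25 µM l-cis-diltiazem with 1 mM cGMP. diC8 phosphoinositides applied intracellularly in phosphatase-inhibitor cocktail. cGMP dose–response at +80 mV, leak-subtracted, Hill fit before/after for K1/2; mean ± SEM.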

GST fusion A3C7K/R-A = GST fusion A3C7K/R-A (Homo sapiens, UniProt Q16281, K624A/K629A/K657A/K659A/R643A/R646A/R661A); experiment: In vitro PIP3-agarose bead pull-down, A3C7K/R-A; type: binding; conditions: PIP3-agarose beads, anti-GST immunoblot; compared with A3C
Method in brief: (§1)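 Recombinant GST fusions of channel fragments expressed in E. coli and purified; soluble fraction kept after 20,000 g, 4°C, 30 min. Protein (2 µg/ml) rocked with PIP3- or control agarose beads, 2 h, 4°C, in 10 mM Hepes pH 7.4, 50 mM NaCl, 2 mM EDTA, 0.25% Triton X-100, 0.25% NP-40. Five washes, elution in sample buffer, reducing SDS gel, anti-GST (1:2,000, overnight) immunoblot, chemiluminescence; […].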

GST fusion A3N7R-A = GST fusion A3N7R-A (Homo sapiens, UniProt Q16281, R101A/R103A/R72A/R75A/R81A/R82A/R86A); experiment: In vitro PIP3-agarose bead pull-down, A3N7R-A; type: binding; conditions: PIP3-agarose beads, anti-GST immunoblot; compared with A3N
Method in brief: as §1

[4] = read-out: K1/2 cGMP, +80 mV, no PIPn

Hill coefficient ([1]; cGMP activation)	EC50 [1, 4]	Hill coefficient ([2]; cGMP activation)	EC50 [2, 4]	regulation of apparent cGMP affinity ([3]; 10 µM PIP2 or 1 µM PIP3)	percent change in K1/2 cGMP caused by PIP3 ([3]; 10 µM PIP3)	in vitro PIP3 binding (GST fusion A3C7K/R-A)	in vitro PIP3 binding (GST fusion A3N7R-A)	Compound
1.66 ± 0.10 (6)	15.8 ± 2.8 µM	1.59 ± 0.18 (4)	8.89 ± 1.15 µM	–	–	–	–	Nc1nc2c(ncn2[C@@H]2O[C@@H]3COP(=O)(O)O[C@H]3[C@H]2O)c(=O)[nH]1 [cGMP, cyclic guanosine monophosphate]
–	–	–	–	insensitive to regulation	2 ± 8%	attenuated binding to PIP3 beads	attenuated binding to PIP3 beads	phosphatidylinositol (3,4,5)-trisphosphate [PIP3]

From article PMC3607822 (The Journal of General Physiology, 2013)
